Source: ChEMBL document CHEMBL2163220 (J Med Chem, 2012)
Where a chain is given by its changes, count along the chain named. Activity calls are given as the source filed them. No cut-off for these calls is given here.

Tests used:
Assay type in all cases: functional, cell-based
[1] = test system: T1, Androgen receptor (Homo sapiens), P10275 [H875Y]; assay: Antagonist activity at androgen receptor H874Y mutant expressed in human PC3 cells assessed as reduction in DHT-induced receptor transactivation at 0.1 to 1 uM by luciferase reporter gene assay; conditions: PC-3
T1 sequence (whole entry): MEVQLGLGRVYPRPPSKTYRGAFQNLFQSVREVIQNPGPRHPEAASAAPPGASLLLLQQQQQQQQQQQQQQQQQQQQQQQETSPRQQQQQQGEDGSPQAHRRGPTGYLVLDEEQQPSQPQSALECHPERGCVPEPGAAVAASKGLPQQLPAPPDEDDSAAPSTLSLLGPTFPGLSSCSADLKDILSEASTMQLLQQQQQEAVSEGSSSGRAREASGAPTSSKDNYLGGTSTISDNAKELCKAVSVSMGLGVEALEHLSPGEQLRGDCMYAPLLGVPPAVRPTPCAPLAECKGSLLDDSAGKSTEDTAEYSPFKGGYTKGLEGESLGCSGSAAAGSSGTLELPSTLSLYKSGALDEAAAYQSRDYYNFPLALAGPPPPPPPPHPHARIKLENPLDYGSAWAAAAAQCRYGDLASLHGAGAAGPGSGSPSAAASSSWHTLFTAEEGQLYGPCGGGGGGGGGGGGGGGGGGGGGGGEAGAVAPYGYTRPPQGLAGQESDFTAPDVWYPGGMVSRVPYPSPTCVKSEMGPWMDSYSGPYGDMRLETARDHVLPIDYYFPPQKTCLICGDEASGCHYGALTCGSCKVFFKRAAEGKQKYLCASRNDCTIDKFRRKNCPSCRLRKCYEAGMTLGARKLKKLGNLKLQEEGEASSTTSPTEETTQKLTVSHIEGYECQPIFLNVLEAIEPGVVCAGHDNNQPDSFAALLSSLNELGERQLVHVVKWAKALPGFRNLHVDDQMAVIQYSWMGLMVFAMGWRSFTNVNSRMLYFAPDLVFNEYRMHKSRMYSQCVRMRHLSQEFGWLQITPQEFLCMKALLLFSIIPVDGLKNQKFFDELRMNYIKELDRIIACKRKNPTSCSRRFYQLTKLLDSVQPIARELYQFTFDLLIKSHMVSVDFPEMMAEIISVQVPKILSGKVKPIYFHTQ
How it was run: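 Full-length wild-type or mutant AR plasmid transiently transfected into PC-3 cells with MMTV-luc and Renilla luciferase reporters. Cells treated with DMSO vehicle or compound at 0.1 and 1 μM, alone or with 0.1 nM DHT. Luciferase read as relative luciferase units. Run in triplicate.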

[2] = molecular target: T2, Androgen receptor (Homo sapiens) (UniProt P10275); assay: Antagonist activity at androgen receptor in human LNCaP cells assessed as reduction in DHT-induced PSA expression by luciferase reporter gene assay
T2 sequence (whole entry): T1 sequence (whole entry) with Y875H
How it was run: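 LNCaP cells carrying a PSA-luc reporter were treated with compound at 1 and 2.5 μM in the presence of 1 nM DHT. Fold suppression was calculated relative to 1 nM DHT alone. Run in triplicate.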

LNCaP [3] = assay: Induction of apoptosis in human LNCAP cells assessed as caspase-3 activation incubated for 24 hrs by Western blotting
How it was run: (§1)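 LNCaP cells in complete medium were exposed to DMSO or compound at 1, 2.5 and 5 μM for 24 h. Western blot measured AR, maspin, caspase-3 activation and PARP cleavage, with β-actin as loading control.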

LNCaP [4] = assay: Reduction in androgen receptor protein expression in human LNCAP cells incubated for 24 hrs by Western blotting; how it was run: as §1
PC-3 = assay: Effect on in Maspin expression in human PC3 cells deficient in wild type androgen receptor at 5 uM by luciferase reporter gene assay
How it was run: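 PC-3 cells were transfected with maspin-luc, with or without cotransfected AR. Cells were exposed to DMSO vehicle or compound at 2.5 and 5 μM. Luciferase activity was measured in triplicate.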

## Cc1coc2c1C(=O)C(=O)c1c-2ccc2c1CCCC2(C)C [TANSHINONE IIA]
[1]
  Activity: inactive
[2]
  Activity: Dose-dependent effect
LNCaP [3]
  Activity: Dose-dependent effect
LNCaP [4]
  Activity: Dose-dependent effect
PC-3
  Activity: inactive
